The test system of one experiment is MDA-MB-231. In words: Growth inhibition of human MDA-MB-231 cells after 72 hrs by SRB assay. It is filed as functional. The following applies: MDA-MB-231, 72 h. Put shortly:
(§1)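 Cells seeded at 5×10^3/well in RPMI and attached for 18 h drug-free. Samples added in DMSO/H2O 3:7 for 72 h exposure. Cells then fixed with cold TCA for 60 min at 4 °C, stained with 0.4% SRB in 1% acetic acid for 10 min, stain solubilized in Tris and read at 490 nm. GI50 from 100×[(T−T0)/(C−T0)]=50; mean of triplicates.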
In general terms: The SRB assay estimates cell density from bound dye.

The test system of another experiment is HT-29. In words: Growth inhibition of human HT-29 cells after 72 hrs by SRB assay. It is filed as functional. Conditions: HT-29, 72 h. Put shortly:
as §1

The next experiment concerns A549. The experiment in a line: Growth inhibition of human A549 cells after 72 hrs by SRB assay. It is filed as functional. Conditions: A549, 72 h. Put shortly:
as §1

Experiment [1] has as its system HeLa. In words: Disruption of microtubule network in human HeLa cells at 1 uM after 24 hrs by DAPI staining-based confocal laser scanning microscopy relative to control. It is filed as cell-based. Put shortly: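 HeLa cells in DMEM with 10% heat-inactivated FCS, 2 mM L-glutamine, penicillin/streptomycin, 37 °C, 5% CO2, grown on poly-L-lysine coverslips; 1 µM, 24 h. Fixed in 4% paraformaldehyde in HPEM (pH 6.6), 0.5% Triton X-100 permeabilized, anti-alpha-tubulin mouse mAb (1:150), Cy2 anti-mouse IgG, DAPI nuclei; confocal imaging versus untreated cells; at least three experiments.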

Experiment [2] relates to HeLa. The experiment in a line: Induction of cell cycle arrest in human HeLa cells assessed as accumulation at G2/M phase at 1 uM after 24 hrs by propidium iodide staining-based FACS flow cytometry. It is filed as functional. Put shortly: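 Mycoplasma-negative HeLa cells in DMEM with 10% heat-inactivated FCS, 2 mM L-glutamine, penicillin/streptomycin, 37 °C, 5% CO2; exposed to 1 µM for 24 h alongside untreated controls. 3–5×10^5 cells fixed overnight in 70% ethanol at 4 °C, PBS-washed, 1 h with 1 mg/mL RNase A plus 20 µg/mL propidium iodide at room temperature; flow cytometry for % G2/M; three independent experiments.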
(In general: Flow cytometry measures light scatter and fluorescence of single cells or particles in a stream.)

Active and inactive are the calls of the source. No cut-off for these calls is given here.

For the molecule `COc1cc([C@@H]2c3cc4c(cc3[C@H](O)[C@@H](CO)[C@H]2C(=O)OCCCCCCBr)OCO4)cc(OC)c1OC`, the GI50 (usually the concentration giving 50% growth inhibition) was 350 nM in the experiment with MDA-MB-231, 160 nM in the experiment with HT-29 and 250 nM in the experiment on A549.
Taken in the same sequence, the figures for `COC(=O)[C@@H]1C(C=O)=Cc2cc3c(cc2[C@H]1c1cc(OC)c(OC)c(OC)c1)OCO3` [PODOPHYLLIC ALDEHYDE] were 200 nM, 39 nM and 60 nM.
Consider `CCCNc1ncnc2c1ncn2CCCCCCOC(=O)[C@@H]1C(C=O)=Cc2cc3c(cc2[C@H]1c1cc(OC)c(OC)c(OC)c1)OCO3`, for which the GI50 turned out to be 5100 nM with MDA-MB-231, 1200 nM with HT-29 and 1200 nM with A549. Besides, the outcome with HeLa [1] and with HeLa [2] was Active.
Regarding `COc1cc([C@@H]2c3cc4c(cc3[C@@H](O[C@@H]3O[C@@H]5CO[C@@H](C)O[C@H]5[C@H](O)[C@H]3O)[C@H]3COC(=O)[C@H]23)OCO4)cc(OC)c1O` [ETOPOSIDE], the concentration for 50% growth inhibition (GI50) in the experiment on MDA-MB-231 came out at 7200 nM; in the experiment on HT-29, 9400 nM; with A549, 2200 nM.
Consider `COc1cc([C@@H]2c3cc4c(cc3C=C(C=O)[C@H]2C(=O)OCCCn2cnc3cncnc32)OCO4)cc(OC)c1OC`, for which the results for the GI50 with MDA-MB-231, in the experiment with HT-29 and with A549 were 7700 nM, 710 nM and 790 nM, respectively. Further, the result in the experiment with HeLa [1] and in the experiment on HeLa [2] was Active.
Turning to `COc1cc([C@@H]2c3cc4c(cc3C=C(C=O)[C@H]2C(=O)OCc2ccc(CBr)cc2)OCO4)cc(OC)c1OC`, the GI50 in the experiment with MDA-MB-231 came to 700 nM; with HT-29, 77 nM; in the experiment with A549, 85 nM.
Turning to `COc1cc([C@@H]2c3cc4c(cc3C=C(C=O)[C@H]2C(=O)OCCCBr)OCO4)cc(OC)c1OC`, the GI50 with MDA-MB-231 stood at 130 nM; in the experiment with HT-29, 140 nM; with A549 it was 190 nM.
Taken in the same sequence, the figures for `CCC/N=C/C1=Cc2cc3c(cc2[C@@H](c2cc(OC)c(OC)c(OC)c2)[C@@H]1C(=O)OCc1ccc(Cn2cnc4c(Cl)ncnc42)cc1)OCO3` were 740 nM, 90 nM and 59 nM.
For `CCCNCC1=Cc2cc3c(cc2[C@@H](c2cc(OC)c(OC)c(OC)c2)[C@@H]1C(=O)OCCCCCCn1cnc2c(Cl)ncnc21)OCO3`, the GI50 with MDA-MB-231 came out at 3500 nM; in the experiment with HT-29, 2200 nM; in the experiment with A549, 2300 nM.
Regarding `COc1cc([C@@H]2c3cc4c(cc3C=C(C=O)[C@H]2C(=O)OCCCCCCn2cnc3c(Cl)ncnc32)OCO4)cc(OC)c1OC`, the GI50 in the experiment on MDA-MB-231 is 3100 nM; with HT-29 it was 770 nM; in the experiment on A549, 400 nM. In addition, the outcome in the experiment with HeLa [1] and in the experiment on HeLa [2] was Active.
With `COc1cc(-c2c(C(=O)OCCCn3cnc4c(Cl)ncnc43)c(C=O)cc3cc4c(cc23)OCO4)cc(OC)c1OC`, the GI50 in the experiment with MDA-MB-231 came out at 5000 nM; with HT-29, 2100 nM; with A549, 2000 nM. For the same molecule, the result with HeLa [1] and in the experiment on HeLa [2] was Active.
As for `COc1cc([C@@H]2c3cc4c(cc3C=C(C=O)[C@H]2C(=O)OCc2ccc(Cn3cnc5c(Cl)ncnc53)cc2)OCO4)cc(OC)c1OC`, the results for the GI50 in the experiment with MDA-MB-231, in the experiment on HT-29 and in the experiment with A549 were 810 nM, 51 nM and 29 nM, respectively. The result in the experiment on HeLa [1] and with HeLa [2] was Active.
Consider `COc1cc([C@@H]2c3cc4c(cc3C=C(C=O)[C@H]2C(=O)OCCCCCCBr)OCO4)cc(OC)c1OC`, for which the GI50 turned out to be 1800 nM in the experiment on MDA-MB-231, 740 nM in the experiment on HT-29 and 660 nM in the experiment on A549.
Turning to `COc1cc([C@@H]2c3cc4c(cc3C=C(C=O)[C@H]2C(=O)OCCCn2cnc3c(Cl)ncnc32)OCO4)cc(OC)c1OC`, the GI50 in the experiment on MDA-MB-231 was determined as 2400 nM; with HT-29, 910 nM; in the experiment with A549, 750 nM. Further, the outcome with HeLa [1] and in the experiment on HeLa [2] was Active.
Take `COc1cc([C@@H]2c3cc4c(cc3C=C(C=O)[C@H]2C(=O)OCCCCCCn2cnc3ncnc(Cl)c32)OCO4)cc(OC)c1OC`: the GI50 with MDA-MB-231 came out at 3700 nM; in the experiment with HT-29, 1700 nM; with A549, 1200 nM. For the same molecule, the result in the experiment with HeLa [1] and in the experiment with HeLa [2] was Active.
As to `COc1cc([C@@H]2c3cc4c(cc3[C@H](O)[C@@H](CO)[C@H]2C(=O)OCCCBr)OCO4)cc(OC)c1OC`, the GI50 in the experiment with MDA-MB-231 is 160 nM; in the experiment with HT-29, 140 nM; in the experiment on A549, 140 nM.
With `CCCNCC1=Cc2cc3c(cc2[C@@H](c2cc(OC)c(OC)c(OC)c2)[C@@H]1C(=O)OCc1ccc(Cn2cnc4c(Cl)ncnc42)cc1)OCO3`, the GI50 was 1300 nM in the experiment with MDA-MB-231, 630 nM in the experiment on HT-29 and 580 nM in the experiment on A549.
For the molecule `COc1cc([C@@H]2c3cc4c(cc3C=C(C=O)[C@H]2C(=O)OCCCCCCn2cnc3cncnc32)OCO4)cc(OC)c1OC`, the figures for the GI50 in the experiment with MDA-MB-231, with HT-29 and with A549 were 2400 nM, 530 nM and 310 nM, respectively. Also, the outcome in the experiment with HeLa [1] and in the experiment on HeLa [2] was Active.
